Bioassay records as filed in PubChem.
NPR2 activator: GC-B (human) receptor activation. P20594. HEK293-GC-B cells, CNP EC30, cGMP TR-FRET; 0% at EC30 CNP, 100% saturating CNP. activation, % at 10 µM. 370,000 tested, 0.11% active. AID 1920062;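 active = activation at 10 µM reaching about 35% in either raw or pattern-adjusted values, limit read from the data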
N-glyco inh: blocks N-linked glycosylation in D54 reporter cells | D54 ERlucT glycosylation luciferase reporter, 24 h; percent of 100 nM tunicamycin response | reporter increase, % at 12.5 µM | 360,000 tested, 0.23% active | AID 588692;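 active = mean luciferase reporter signal, scaled so untreated is 0 and the glycosylation-blocking control 100, at or above a set limit in every replicate; inconclusive = mean reaches the limit but not every replicate does; inactive = mean below the limit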;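 note: luciferase carries N-glycosylation sites so blocking glycosylation raises the light; 0% = median of neutral control wells and 100% = median of 100 nM tunicamycin wells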
CaV13 FRET inh: Disruptors of the CACNA1D IQ motif to Ca2+-dependent inactivation inhibitor domain association, primary screening, Förster resonance energy transfer in intact living …; HEK cells, CFP/YFP FRET ICDI-IQ, plate reader, 10 min; percent FRET-ratio fall versus neutral wells; inhibition, % at 12.3 µM; 340,000 tested, 0.098% active; AID 743397;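 active = mean replicate inhibition of at least 30% and at least 1% of replicates passing that level; inconclusive = only one of the two criteria is met; inactive = neither criterion is met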;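 note: 0% = median of the neutral control wells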
Vif imaging: inhibitors of HIV Vif; HEK293T cells, Vif self-association by quenched fluorescence, imaging, 24 h; inhibition, % at 7.49 µM; 340,000 tested, 0.35% active; AID 602346; in the data active = inhibition above about 50%, passing the limit was not always enough; inconclusive = no clear call, values can overlap the other calls; inactive = below about 31%
Xi reactivation: X-chromosome reactivation activator | AID 743238 | 360,000 tested, 0.055% active | activation, % at 7.58 µM | XiGFP mouse fibroblasts, % GFP-positive cells imaging, 3 d; cells co-treated with 5-aza-dC sensitizer; scaled so ellipticine positive control = 100%;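 active = mean normalized replicate activation at least 10% and every replicate at or above 10%; inconclusive = only one of the two criteria met; inactive = mean below 10% and not all replicates reach 10%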;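 note: 0% = median of on-plate neutral control wells and 100% = ellipticine 6 µM median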
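Assay system – SV40-immortalized XiGFP fibroblast cells, line 68-5-11 · Buffer or medium – DMEM supplemented with 5-aza-dC as sensitizing agent · Dosing – one concentration, pinned · Benchmarks – positive control ellipticine, 6 µM final · Times – 3 days compound exposure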
NPR1 activator: GC-A (human) enzyme activation; P16066; HEK293 GC-A cells, cGMP TR-FRET, EC30 ANP; 0% at EC30 ANP, 100% saturating ANP; activation, % at 10 µM; 370,000 tested, 0.14% active; in the data active = activation above about 40%
Starred values were filed as active, the others as inactive; ? = inconclusive; nt = not tested or not shown; + = active, no number. The list is not random: actives were taken first. Their share in the collection is about 0.7%.

SMILES | NPR2 activator | N-glyco inh | CaV13 FRET inh | Vif imaging | Xi reactivation | NPR1 activator
CCc1nnc(NC(=O)c2ccc(-c3ccc(Cl)cc3)o2)s1 | -1 | 0 | nt | 3 | nt | 8
Cc1ccc2nc3n(c(=O)c2c1)-c1cc2ccccc2cc1C(=O)NC3Cc1ccc(O)cc1 (stereo not drawn) | 15 | 13 | -3 | -3 | 0 | -4
COc1cc(CNc2ccc(O)cc2)cc(Br)c1OCc1ccccc1 | -11 | 57* | -16 | -7 | 0 | -2
O=C(COC(=O)c1cc(S(=O)(=O)N2CCOCC2)ccc1F)c1ccc[nH]1 | 9 | 3 | -3 | 53* | 0 | 12
CC(C)CC[n+]1ccn(-c2nc3ccccc3nc2[N-]S(=O)(=O)c2ccccc2)c1 | 2 | -4 | -8 | 2 | nt | 4
Cc1nnc(N2C(=O)c3cccc4c([N+](=O)[O-])ccc(c34)C2=O)s1 | 5 | 5 | -20 | 16 | 27* | 23
CC1(Cc2ccccc2C#N)C(=O)Nc2cc(-c3ccccc3Cl)ccc21 (stereo not drawn) | 9 | -1 | -11 | 27 | 0 | 13
CC(C)NC(=O)Nc1ccc2c(c1)C(=O)N([C@@H](C)CO)C[C@@H](C)[C@H](CN(C)C)O2 | nt | nt | nt | nt | 0 | nt
COc1cccc(S(=O)(=O)N2C[C@@H](O)COC[C@H]3O[C@H](CC(=O)N4CCOCC4)CC[C@@H]32)c1 | nt | nt | nt | nt | 0 | nt
C#CC[N+](C)(C)CCCCCCCCC | -1 | 30* | -3 | -3 | 0 | 4
O=C1c2cccc3cccc(c23)C(=O)N1Cc1cccnc1 | -2 | -1 | -4 | -5 | 0 | 5
C[C@H](CO)N1C[C@H](C)[C@H](CN(C)C(=O)c2ccncc2)OCCCC[C@H](C)Oc2ccc(NS(C)(=O)=O)cc2C1=O | nt | nt | nt | nt | 0 | nt
Cc1noc(C)c1S(=O)(=O)Nc1ccc2c(c1)C(=O)N([C@H](C)CO)C[C@H](C)[C@H](CN(C)C)OCCCC[C@H](C)O2 | nt | nt | nt | nt | 0 | nt
CN1CCN(CC(=O)N2CCn3c4c(c5cc(C6CCCCC6)ccc53)CCCC42)CC1 (stereo not drawn) | nt | -10 | nt | 98* | nt | nt
Cc1ccc(-n2nc3c(N4CCC(C(=O)NCCc5cccs5)CC4)nnc(C)c3c2C)cc1 | -3 | -11 | -5 | 51* | 0 | 3
Cn1c(SCC(=O)c2ccc(F)cc2)nnc1-c1cnccn1 | 5 | 4 | -4 | 122* | nt | 3
Cc1ccc(N2C(=O)c3cccc4c([N+](=O)[O-])ccc(c34)C2=O)c2cccnc12 | 41* | ? | -4 | 2 | 10 | 4
COC(=O)CSc1nn(-c2ccc(F)cc2)c(=S)s1 | -10 | 1 | -6 | 5 | 0 | 40*
S=C1NC2=C(CCCC2=C2SCCS2)C(c2ccccc2)N1 (stereo not drawn) | 7 | 415* | -3 | 10 | 0 | 0
COC(=O)c1cccc(NC(=O)CSc2nnc(-c3ccco3)o2)c1 | 1 | 3 | -8 | 58* | 0 | 1
Cn1nc(C(F)(F)F)c(/C=N/OC(=O)c2ccccc2Cl)c1SCc1ccccc1Cl | -3 | 58* | -5 | 5 | nt | -1
Cc1ccc(S(=O)(=O)N(C)C[C@@H]2Oc3ccc(NS(=O)(=O)c4ccccc4)cc3CC(=O)N([C@H](C)CO)C[C@@H]2C)cc1 | nt | nt | nt | nt | -1 | nt
C=CC[C@H](CC(=O)N(CCO)Cc1ccccc1)C(=O)NC[C@H](OC(=O)[C@@H](CC=C)CC(=O)OC(C)(C)C)c1ccccc1 | -9 | 1 | -11 | -16 | 0 | -8
CN1CCS/C1=C/C=C1/SC(=S)N(Cc2ccccc2)C1=O | -3 | 2 | -82 | 52* | 6 | 1
Cc1cnc(NC(=O)C2CC(=O)N(c3cccc(Cl)c3)C2)s1 (stereo not drawn) | 37* | ? | -5 | -2 | 0 | 14
SMILES | NPR2 activator | N-glyco inh | CaV13 FRET inh | Vif imaging | Xi reactivation | NPR1 activator
CCCCNc1c(-c2ccc(OC)c(Sc3ccc(OC)cc3)c2)nc2cnccn12 | -9 | -1 | -14 | 61* | 0 | -2
Cc1cc(C)cc(N2CC(O)=C(c3nc4ccccc4c(=O)[nH]3)C2=N)c1 | 0 | 3 | -5 | 2 | 0 | 2
COc1ccc2c3c(n(C)c2c1)[C@H](CO)N(Cc1ccc2c(c1)OCO2)CC31CN(C)C1 | nt | nt | nt | nt | 0 | nt
CCS(=O)(=O)N1CC2(CN(C(=O)CN3CCOCC3)[C@H](CO)c3c2c2ccc(OC)cc2n3C)C1 | nt | nt | nt | nt | 0 | nt
Nn1c(SCC(=O)N2CCCC2)nnc1-c1cccs1 | 6 | 2 | 33* | 7 | 1 | 1
Cc1ccc(OC(=O)c2sc(Cl)nc2C)cc1C | 6 | 4 | -5 | 0 | 0 | 71*
COc1ccc(/C=N/Nc2cc(C)nc3ccc(OC)cc23)c(OC)c1 | -14 | -23 | -74 | 92* | 3 | -58
COc1ccc(S(=O)(=O)Nc2cccc3c2O[C@H](CN(C)S(=O)(=O)c2ccc(OC)cc2)[C@@H](C)CN([C@@H](C)CO)C3=O)cc1 | nt | nt | nt | nt | 0 | nt
O=C(CCCN1C(=O)/C(=C\c2cccc(Br)c2)SC1=S)Nc1ccc(C(=O)O)cc1 | 2 | -1 | -11 | 77* | 0 | 2
O=C1[C@H]2[C@@H](c3ccc(F)cc3)N3C(=O)N(c4cccc(F)c4)C(=O)[C@@]3(Cc3ccccc3)[C@H]2C(=O)N1C1CCCCC1 | -14 | 14 | -5 | 2 | 0 | -12
Cc1cc(C)cc(NC(=O)C2C3C=CC(O3)C2C(=O)O)c1 (stereo not drawn) | -1 | 2 | -5 | 51* | 0 | 7
Cc1noc(C)c1S(=O)(=O)N(CC(=O)N1CCCCCC1)c1ccc(C(C)C)cc1 | -6 | -6 | 51* | -7 | 0 | -9
CN1C(=O)c2cc(NC(=O)C3CCCC3)ccc2OC[C@H]2O[C@@H](CC(=O)Nc3ccccc3)CC[C@H]21 | nt | nt | nt | nt | 0 | nt
CNC[C@@H]1Oc2ccc(NC(=O)NC(C)C)cc2C(=O)N([C@@H](C)CO)C[C@H]1C | nt | nt | nt | nt | 0 | nt
COc1cc([N+](=O)[O-])cc2sc(NC(=O)C3CC3)nc12 | -4 | 5 | -6 | 0 | 0 | 47*
O=c1[nH]c(=O)n(C2CC(O)C(CO)O2)cc1I (stereo not drawn) | 3 | 81* | -7 | 16 | 0 | -2
Cc1ccc(S(=O)(=O)Nc2ccc(Nc3ccccc3)cc2)cc1 | -3 | 0 | 68* | -6 | 0 | 2
CC(=O)c1c(C)[nH]c(C(=O)Nc2cc(S(=O)(=O)N3CCCCC3)ccc2C)c1C | 3 | 9 | -5 | -6 | 0 | -1
CC(C)CC(=NNC(=O)c1ccncc1)c1cc(Cl)ccc1O | -1 | -11 | -23 | 55* | 0 | 4
O=C(c1ccccc1)N1CC2(C1)[C@@H](c1ccccc1)[C@@H](CO)N2CC1CC1 | nt | nt | nt | nt | 0 | nt
